According to paper PMC5073817 (ACS chemical neuroscience, 2016):
Entries after “also recorded” stand apart in the source; their conditions may differ. Like-named read-outs stand apart in the source and are kept apart here. Marks after values point to notes of the source that are not given here.

Experiments:
[1] = tested on: mGlu2 coexpressed with mGlu4; settings: cited from earlier work
human mGlu4 = human mGlu4 (Homo sapiens, UniProt Q14833); assay: Gqi5-mediated calcium mobilization assay, human mGlu4/Gqi5/CHO cells; type: cell-based; settings: absence of glutamate
rat mGlu4 = rat mGlu4 (Rattus norvegicus, UniProt P31423); assay: GIRK/thallium flux assay, rat mGlu4/HEK/GIRK cells; type: cell-based
Outline: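 Polyclonal HEK/GIRK cells stably expressing rat mGlu4 (pIRESpuro3, puromycin-selected) were loaded with 330 nM final FluoZin-2 AM in HBSS/20 mM HEPES pH 7.4 for 1 h at room temperature. Thallium flux was read kinetically at room temperature. EC50 came from four-parameter logistic fits; three determinations in triplicate, mean ± SEM.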

mGlu4 = mGlu4 (Rattus norvegicus, UniProt P31423); assay: Glutamate concentration-response curve shift in cells expressing mGlu4 alone; type: cell-based; settings: for glutamate pEC50 in presence of PAM / fold shift of glutamate CRC: mGlu4 alone
mGlu2/4 = assay: Glutamate concentration-response curve shift in cells expressing mGlu2 and mGlu4; type: cell-based, rat; settings: for effect on the glutamate CRC: cells expressing mGlu2 and mGlu4; for glutamate pEC50 in presence of PAM / fold shift of glutamate CRC: mGlu2/4 cells
mGlu4 homomers = mGlu4 homomers (Rattus norvegicus, UniProt P31423); assay: CODA-RET assay, mGlu4_L1/mGlu4_L2; type: cell-based; settings: for max response (BRET) in presence of PAM: mGlu4_L1/mGlu4_L2, L-AP4; for potentiation of L-AP4 responses: mGlu4 labeled with L1 or L2
Outline: (§1)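 HEK-293T cells were PEI-transfected with HA-tagged rat mGlu constructs bearing luciferase fragments, plus Gαi-mVenus, Gβ1 and Gγ2. Plasmid ratios were 4:4:1:1:1 for mGlu4-L1/mGlu4-L2 homomers and 4:8:1:1:1 for mGlu4-L1/mGlu2-L2 heteromers. At 48 h, about 200 000 cells/well in PBS were stimulated 5 min at 37 °C with L-AP4 with or without increasing compound. Coelenterazine H (5 µM) was added, read 2 min later; BRET ratio = 510–540 nm over 485 nm.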

mGlu2/4 heteromers = mGlu2/4 heteromers (Rattus norvegicus, UniProt P31423); assay: CODA-RET assay, mGlu4_L1/mGlu2_L2; type: cell-based; settings: for max response (BRET) in presence of PAM: L-AP4; for potentiation of L-AP4 responses: mGlu4_L1 and mGlu2_L2 coexpressed
Outline: as §1

[2] = tested on: haloperidol-induced catalepsy; assay: Haloperidol-induced catalepsy; type: in vivo, Sprague–Dawley rats; settings: oral, catalepsy assessed 30 min after dosing
[3] = Plasma and brain exposure time course after 30 mg/kg dose; type: in vivo; settings: rat
[4] = tested on: rotarod motor performance; assay: Rotarod test; type: in vivo, rats; settings: doses up to 100 mg/kg p.o., tested 30 min later
Outline: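 Rats were pre-trained on the rotarod, then given vehicle or test compound at 10, 30, 56.6 or 100 mg/kg p.o. (10 mL/kg). Motor performance was tested 30 min after dosing.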

[5] = tested on: unilateral 6-OHDA lesion forelimb asymmetry; assay: 6-OHDA lesion-induced forelimb asymmetry; type: in vivo, rats
[6] = cited from earlier work
6-OHDA lesion models = settings: various 6-OHDA lesion models; cited from earlier work
[7] = tested on: haloperidol-induced catalepsy; settings: 56.6 mg/kg p.o.; previously demonstrated; cited from earlier work
[8] = CODA-RET, labeled mGlu2 and mGlu4 coexpressed

rat mGlu4, sequence (P31423 33-912): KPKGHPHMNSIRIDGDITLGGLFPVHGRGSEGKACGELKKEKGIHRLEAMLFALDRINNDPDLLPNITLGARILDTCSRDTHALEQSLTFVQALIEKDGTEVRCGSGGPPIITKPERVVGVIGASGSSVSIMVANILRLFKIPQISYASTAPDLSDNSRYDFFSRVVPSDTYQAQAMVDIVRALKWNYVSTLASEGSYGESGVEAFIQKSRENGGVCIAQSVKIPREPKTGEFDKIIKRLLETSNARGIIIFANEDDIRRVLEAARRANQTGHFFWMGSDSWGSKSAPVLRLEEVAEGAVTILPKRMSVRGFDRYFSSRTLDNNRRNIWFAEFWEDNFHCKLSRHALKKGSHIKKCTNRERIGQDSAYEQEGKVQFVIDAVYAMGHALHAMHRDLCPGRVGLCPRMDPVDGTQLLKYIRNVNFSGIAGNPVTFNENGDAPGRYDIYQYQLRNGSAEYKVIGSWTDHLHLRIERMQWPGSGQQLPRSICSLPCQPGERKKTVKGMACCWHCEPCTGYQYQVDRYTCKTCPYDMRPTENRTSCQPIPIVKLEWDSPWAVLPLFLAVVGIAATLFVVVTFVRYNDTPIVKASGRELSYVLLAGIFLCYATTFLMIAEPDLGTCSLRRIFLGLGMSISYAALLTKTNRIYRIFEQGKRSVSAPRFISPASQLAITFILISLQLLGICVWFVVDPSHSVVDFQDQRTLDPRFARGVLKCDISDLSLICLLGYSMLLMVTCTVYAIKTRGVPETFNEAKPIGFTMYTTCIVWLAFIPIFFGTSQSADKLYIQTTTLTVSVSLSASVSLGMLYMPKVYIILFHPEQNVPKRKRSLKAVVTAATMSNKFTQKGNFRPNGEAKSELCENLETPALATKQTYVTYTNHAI
mGlu4 homomers, sequence (P31423 33-912): as above
mGlu4 homomers, sequence (P31423 33-912): as above
mGlu4, sequence (P31423 33-912): as above
mGlu2/4 heteromers, sequence (P31423 33-912): as above
mGlu2/4 heteromers, sequence (P31421 19-872 partner): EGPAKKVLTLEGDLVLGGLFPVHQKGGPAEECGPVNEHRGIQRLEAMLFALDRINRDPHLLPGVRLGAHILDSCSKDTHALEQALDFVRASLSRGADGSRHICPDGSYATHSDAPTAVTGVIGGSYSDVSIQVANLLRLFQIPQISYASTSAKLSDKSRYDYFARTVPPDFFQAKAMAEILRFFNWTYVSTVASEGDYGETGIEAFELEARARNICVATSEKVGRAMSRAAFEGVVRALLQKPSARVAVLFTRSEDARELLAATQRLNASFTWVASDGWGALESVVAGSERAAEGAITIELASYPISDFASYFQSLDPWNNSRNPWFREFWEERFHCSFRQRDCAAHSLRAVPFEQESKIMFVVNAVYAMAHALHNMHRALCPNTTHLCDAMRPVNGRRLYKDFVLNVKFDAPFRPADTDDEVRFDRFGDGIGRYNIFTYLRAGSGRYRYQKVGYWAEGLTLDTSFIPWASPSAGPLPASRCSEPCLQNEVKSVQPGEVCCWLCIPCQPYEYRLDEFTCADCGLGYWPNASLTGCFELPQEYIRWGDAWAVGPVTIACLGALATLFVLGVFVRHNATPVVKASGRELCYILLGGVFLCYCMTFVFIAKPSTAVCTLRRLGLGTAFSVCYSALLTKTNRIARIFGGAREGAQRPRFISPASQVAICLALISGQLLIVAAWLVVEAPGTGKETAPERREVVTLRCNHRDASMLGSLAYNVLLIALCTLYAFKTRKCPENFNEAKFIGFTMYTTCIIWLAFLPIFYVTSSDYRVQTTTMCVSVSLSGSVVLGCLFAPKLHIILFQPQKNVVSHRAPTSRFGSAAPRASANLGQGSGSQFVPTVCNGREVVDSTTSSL
human mGlu4, sequence (Q14833 33-912): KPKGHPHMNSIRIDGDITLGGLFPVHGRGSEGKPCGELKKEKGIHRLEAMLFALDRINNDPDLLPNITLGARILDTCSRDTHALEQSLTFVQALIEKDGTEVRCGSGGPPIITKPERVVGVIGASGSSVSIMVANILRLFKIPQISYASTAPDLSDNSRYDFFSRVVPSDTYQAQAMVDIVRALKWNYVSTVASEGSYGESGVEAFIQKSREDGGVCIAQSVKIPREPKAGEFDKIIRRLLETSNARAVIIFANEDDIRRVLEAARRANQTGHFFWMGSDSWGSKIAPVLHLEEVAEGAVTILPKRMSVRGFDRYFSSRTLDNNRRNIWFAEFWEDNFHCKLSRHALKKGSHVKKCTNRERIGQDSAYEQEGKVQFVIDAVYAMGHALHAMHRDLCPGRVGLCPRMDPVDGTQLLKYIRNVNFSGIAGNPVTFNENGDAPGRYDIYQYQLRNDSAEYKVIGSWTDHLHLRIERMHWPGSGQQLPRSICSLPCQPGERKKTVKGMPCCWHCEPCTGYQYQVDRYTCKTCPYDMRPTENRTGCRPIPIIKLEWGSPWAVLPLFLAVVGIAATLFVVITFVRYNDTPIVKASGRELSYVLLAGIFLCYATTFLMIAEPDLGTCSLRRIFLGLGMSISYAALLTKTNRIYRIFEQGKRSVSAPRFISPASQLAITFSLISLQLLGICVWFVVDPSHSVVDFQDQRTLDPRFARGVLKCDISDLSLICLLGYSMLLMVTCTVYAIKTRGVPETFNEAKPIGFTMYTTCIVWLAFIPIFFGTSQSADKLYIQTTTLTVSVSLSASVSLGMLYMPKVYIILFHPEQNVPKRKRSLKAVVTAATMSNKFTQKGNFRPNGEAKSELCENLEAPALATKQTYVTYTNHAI

O=C(Nc1cc(Cl)cc(Cl)c1)[C@H]1CCCC[C@H]1C(=O)O [VU0155041]
potentiation when mGlu2 and mGlu4 are coexpressed [1]: induce potentiation regardless of mGlu2 expression

Fc1ccc(Nc2n[nH]c3cccnc23)cc1Cl [VU0418506, N-(3-chloro-4-fluorophenyl)-1H-pyrazolo[4,3-b]pyridin-3-amine]
direct allosteric agonist activity (compound added alone) (human mGlu4): does not exhibit direct allosteric agonist activity; also recorded: does not elicit activity in this assay in the absence of glutamate
EC50 (rat mGlu4): 46.6 nM
pEC50 (PAM potency) (rat mGlu4; rat mGlu4, GIRK/thallium flux, mean ± SEM): 7.34 ± 0.04
EC50 (rat mGlu4; read-out: EC50 (PAM potency), rat mGlu4, GIRK/thallium flux): 46 nM
potentiation of glutamate response (mGlu4; cells only expressing mGlu4): induced significant potentiation
glutamate pEC50 in presence of PAM (mGlu4; PAM concentration −5 (log)): 5.87 ± 0.13 ^b
glutamate pEC50 in presence of PAM (mGlu4; PAM concentration −5.5 (log)): 6.07 ± 0.21 ^b
glutamate pEC50 in presence of PAM (mGlu4; PAM concentration −6 (log)): 5.93 ± 0.12 ^b
glutamate pEC50 in presence of PAM (mGlu4; PAM concentration −6.5 (log)): 5.67 ± 0.14 ^b
glutamate pEC50 in presence of PAM (mGlu4; PAM concentration −7 (log)): 5.55 ± 0.17 ^b
glutamate pEC50 in presence of PAM (mGlu4; PAM concentration −8 (log)): 5.08 ± 0.07
effect on the glutamate CRC (mGlu2/4): no effect on the glutamate CRC
glutamate pEC50 in presence of PAM (mGlu2/4; PAM concentration −5.5 (log)): 6.02 ± 0.02
glutamate pEC50 in presence of PAM (mGlu2/4; PAM concentration −6.5 (log)): 5.89 ± 0.07
glutamate pEC50 in presence of PAM (mGlu2/4; PAM concentration −7 (log)): 5.87 ± 0.05
glutamate pEC50 in presence of PAM (mGlu2/4; PAM concentration −8 (log)): 5.86 ± 0.08
max response (BRET) in presence of PAM (mGlu4 homomers; CODA-RET): 0.047 ± 0.0004
potentiation of L-AP4 responses (mGlu4 homomers): able to potentiate responses
max response (BRET) in presence of PAM (mGlu2/4 heteromers; [8]): 0.021 ± 0.002
potentiation of L-AP4 responses (mGlu2/4 heteromers): unable to potentiate L-AP4 responses
doses with significant activity in reversing catalepsy [2]: ≥ 3 mg/kg
time after dosing for which sustained plasma and brain levels were observed [3]: at least 6 h
impairment of rotorod performance [4]: did not observe any impairment
reversal of forelimb asymmetry ([5]; 3 mg/kg VU0418506 combined with 0.75 mg/kg L-DOPA): statistically significant efficacy
reversal of forelimb asymmetry ([5]; 3 mg/kg alone): inactive alone
reversal of forelimb asymmetry ([5]; 10 mg/kg administered alone, assessed after 30 min): statistically significant reversals of forelimb asymmetry
reversal of forelimb asymmetry ([5]; 30 mg/kg administered alone, assessed after 30 min): statistically significant reversals of forelimb asymmetry
brain penetration [6]: good brain penetration

NC(=O)[C@@H]1CCCC[C@@H]1C(=O)Nc1ccc(Cl)c(Cl)c1 [Lu AF21934]
fold shift of glutamate CRC (mGlu4; PAM concentration −4.5 (log)): 4.2 ± 0.42
glutamate pEC50 in presence of PAM (mGlu4; PAM concentration −4.5 (log)): 5.43 ± 0.08 ^b
fold shift of glutamate CRC (mGlu4; PAM concentration −5 (log)): 3.8 ± 0.21 ^c
glutamate pEC50 in presence of PAM (mGlu4; PAM concentration −5 (log)): 5.39 ± 0.06 ^b
fold shift of glutamate CRC (mGlu4; PAM concentration −5.5 (log)): 3.2 ± 0.28 ^c
glutamate pEC50 in presence of PAM (mGlu4; PAM concentration −5.5 (log)): 5.32 ± 0.07 ^b
fold shift of glutamate CRC (mGlu4; PAM concentration −6 (log)): 2.1 ± 0.17
glutamate pEC50 in presence of PAM (mGlu4; PAM concentration −6 (log)): 5.14 ± 0.07 ^b
fold shift of glutamate CRC (mGlu4; PAM concentration −6.5 (log)): 1.6 ± 0.09 ^c
glutamate pEC50 in presence of PAM (mGlu4; PAM concentration −6.5 (log)): 5.00 ± 0.04 ^b
fold shift of glutamate CRC (mGlu4; PAM concentration −7 (log)): 1.5 ± 0.12
glutamate pEC50 in presence of PAM (mGlu4; PAM concentration −7 (log)): 4.99 ± 0.07 ^b
fold shift of glutamate CRC (mGlu4; PAM concentration −8 (log)): 1.1 ± 0.03
glutamate pEC50 in presence of PAM (mGlu4; PAM concentration −8 (log)): 4.85 ± 0.03
effect on the glutamate CRC (mGlu2/4): induced a leftward shift in the glutamate CRC
fold shift of glutamate CRC (mGlu2/4; PAM concentration −4.5 (log)): 3.2 ± 0.07
glutamate pEC50 in presence of PAM (mGlu2/4; PAM concentration −4.5 (log)): 6.41 ± 0.08 ^b
fold shift of glutamate CRC (mGlu2/4; PAM concentration −5 (log)): 2.8 ± 0.07 ^c
glutamate pEC50 in presence of PAM (mGlu2/4; PAM concentration −5 (log)): 6.36 ± 0.08 ^b
fold shift of glutamate CRC (mGlu2/4; PAM concentration −5.5 (log)): 2.4 ± 0.13 ^c
glutamate pEC50 in presence of PAM (mGlu2/4; PAM concentration −5.5 (log)): 6.29 ± 0.06 ^b
fold shift of glutamate CRC (mGlu2/4; PAM concentration −6 (log)): 1.7 ± 0.04
glutamate pEC50 in presence of PAM (mGlu2/4; PAM concentration −6 (log)): 6.13 ± 0.09 ^b
fold shift of glutamate CRC (mGlu2/4; PAM concentration −6.5 (log)): 1.2 ± 0.05 ^c
glutamate pEC50 in presence of PAM (mGlu2/4; PAM concentration −6.5 (log)): 6.00 ± 0.09 ^b
fold shift of glutamate CRC (mGlu2/4; PAM concentration −7 (log)): 1.2 ± 0.07
glutamate pEC50 in presence of PAM (mGlu2/4; PAM concentration −7 (log)): 5.99 ± 0.06
fold shift of glutamate CRC (mGlu2/4; PAM concentration −8 (log)): 1.0 ± 0.07
glutamate pEC50 in presence of PAM (mGlu2/4; PAM concentration −8 (log)): 5.91 ± 0.11
max response (BRET) in presence of PAM (mGlu4 homomers; CODA-RET): 0.050 ± 0.003
L-AP4 pEC50 in presence of PAM (mGlu4 homomers; CODA-RET, mGlu4_L1/mGlu4_L2, mean ± SEM): 7.70 ± 0.01
potentiation of L-AP4 responses (mGlu4 homomers): able to potentiate responses
max response (BRET) in presence of PAM (mGlu2/4 heteromers; [8]): 0.032 ± 0.004
L-AP4 pEC50 in presence of PAM (mGlu2/4 heteromers; CODA-RET, labeled mGlu2 and mGlu4 coexpressed, mean ± SEM): 7.66 ± 0.11
potentiation of L-AP4 responses (mGlu2/4 heteromers): able to potentiate responses
potentiation when mGlu2 and mGlu4 are coexpressed [1]: induce potentiation regardless of mGlu2 expression
potentiation of the effects of subthreshold doses of L-DOPA (6-OHDA lesion models): potentiate the effects of subthreshold doses of L-DOPA

Cc1cc(C)n(-c2cc(NC(=O)CN3CCN(C)CC3)nc(-c3ccco3)n2)n1 [compound 23, N-(6-(3,5-dimethyl-1H–pyrazol-1-yl)-2-(furan-2-yl)-pyrimidin-4-yl)-2-(4-methylpiperazin-1-yl)acetamide]
reversal of haloperidol-induced catalepsy (positive control) [7]: robust reversal of haloperidol-induced catalepsy

Cc1ccnc(Nc2nc(-c3cn[nH]c3)c(C)s2)n1 [ADX88178]
potentiation of the effects of subthreshold doses of L-DOPA (6-OHDA lesion models): potentiate the effects of subthreshold doses of L-DOPA

N[C@@H](Cc1ccc(O)c(O)c1)C(=O)O [L-DOPA]
reversal of forelimb asymmetry ([5]; 0.75 mg/kg alone): inactive alone
reversal of forelimb asymmetry ([5]; 2.5 mg/kg dose): completely reversed motor deficits
